Test results: ChEMBL document CHEMBL5058577, “EUbOPEN Chemogenomics Library 2 (Multiplex)” (2022)

Tested on: Fibroblast
Test: Multiplex assay against human fibroblast
Assay type: toxicity, cell-based
Method in brief: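 Live cells were stained at seeding with Hoechst33342, BioTracker Green Microtubule Cytoskeleton Dye, MitoTracker Red and Annexin V Alexa Fluor 680. Following compound addition, they were imaged on a CQ1 microscope at 37°C and 5% CO2 and gated by CellPathfinder machine learning into Hoechst high-intensity objects or normal cells, with normal cells split into healthy, pyknosed or fragmented nuclei and pyknosed cells into mitotic or apoptotic. Tubulin, mitochondrial-mass and membrane-permeability phenotypes are per cents of healthy-nucleus cells.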

[1] = 12 h, 1 µM, compound concentration 1 uM, replicate 1
[2] = 12 h, 1 µM, compound concentration 1 uM, replicate 2
[3] = 12 h, 10 µM, compound concentration 10 uM, replicate 1
[4] = 12 h, 10 µM, compound concentration 10 uM, replicate 2
[5] = 24 h, 1 µM, compound concentration 1 uM, replicate 1
[6] = 24 h, 1 µM, compound concentration 1 uM, replicate 2
[7] = 24 h, 10 µM, compound concentration 10 uM, replicate 1
[8] = 24 h, 10 µM, compound concentration 10 uM, replicate 2
[9] = 48 h, 1 µM, compound concentration 1 uM, replicate 1
[10] = 48 h, 1 µM, compound concentration 1 uM, replicate 2
[11] = 48 h, 10 µM, compound concentration 10 uM, replicate 1
[12] = 48 h, 10 µM, compound concentration 10 uM, replicate 2

`CNC[C@H](O)c1ccc(O)c(O)c1` [EPINEPHRINE] was tested, and the “Population Apoptotic (%)” value [1] was 36%, the “Population Fragmented Nuclei (%)” value [1] was 17% and the “Population Healthy Nuclei (%)” value [1] was 66%. The “Population Hoechst High Intensity Objects (%)” value [1] was 1%, the “Population Membrane Permeable-Phenotype (%)” value [1] was 1% and the “Population Mitochondria Different-Phenotype (%)” value [1] was 3%. For the same molecule, the “Population Mitotic Cells (%)” value [1] was 63%, the “Population Normal (%)” value [1] was 98% and the “Population Pyknosed Nuclei (%)” value [1] was 16%. For the same molecule, the “Population Tubulin-Different-Phenotype (%)” value [1] was 15%, the “Population Apoptotic (%)” value [2] was 40% and the “Population Fragmented Nuclei (%)” value [2] was 38%. The “Population Healthy Nuclei (%)” value [2] was 44%, the “Population Membrane Permeable-Phenotype (%)” value [2] was 13% and the “Population Mitochondria Different-Phenotype (%)” value [2] was 7%. The “Population Mitotic Cells (%)” value [2] was 60%, the “Population Pyknosed Nuclei (%)” value [2] was 17% and the “Population Tubulin-Different-Phenotype (%)” value [2] was 42%. For the same molecule, the “Population Apoptotic (%)” value [3] was 40%, the “Population Fragmented Nuclei (%)” value [3] was 18% and the “Population Healthy Nuclei (%)” value [3] was 61%. The “Population Hoechst High Intensity Objects (%)” value [3] was 3%, the “Population Membrane Permeable-Phenotype (%)” value [3] was 1% and the “Population Mitochondria Different-Phenotype (%)” value [3] was 6%. For the same molecule, the “Population Mitotic Cells (%)” value [3] was 60%, the “Population Normal (%)” value [3] was 96% and the “Population Pyknosed Nuclei (%)” value [3] was 20%. The “Population Tubulin-Different-Phenotype (%)” value [3] was 23%, the “Population Apoptotic (%)” value [4] was 32% and the “Population Fragmented Nuclei (%)” value [4] was 39%. The “Population Healthy Nuclei (%)” value [4] was 37%, the “Population Hoechst High Intensity Objects (%)” value [4] was 7% and the “Population Membrane Permeable-Phenotype (%)” value [4] was 12%. The “Population Mitochondria Different-Phenotype (%)” value [4] was 8%, the “Population Mitotic Cells (%)” value [4] was 67% and the “Population Normal (%)” value [4] was 92%. For the same molecule, the “Population Pyknosed Nuclei (%)” value [4] was 23%, the “Population Tubulin-Different-Phenotype (%)” value [4] was 55% and the “Population Apoptotic (%)” value [5] was 54%. For the same molecule, the “Population Fragmented Nuclei (%)” value [5] was 12%, the “Population Healthy Nuclei (%)” value [5] was 70% and the “Population Hoechst High Intensity Objects (%)” value [5] was 0%. The “Population Membrane Permeable-Phenotype (%)” value [5] was 0%, the “Population Mitochondria Different-Phenotype (%)” value [5] was 3% and the “Population Mitotic Cells (%)” value [5] was 45%. For the same molecule, the “Population Normal (%)” value [5] was 99%, the “Population Pyknosed Nuclei (%)” value [5] was 16% and the “Population Tubulin-Different-Phenotype (%)” value [5] was 11%. For the same molecule, the “Population Apoptotic (%)” value [6] was 23%, the “Population Fragmented Nuclei (%)” value [6] was 38% and the “Population Healthy Nuclei (%)” value [6] was 47%. The “Population Hoechst High Intensity Objects (%)” value [6] was 3%, the “Population Membrane Permeable-Phenotype (%)” value [6] was 12% and the “Population Mitochondria Different-Phenotype (%)” value [6] was 6%. The “Population Mitotic Cells (%)” value [6] was 76%, the “Population Normal (%)” value [6] was 96% and the “Population Pyknosed Nuclei (%)” value [6] was 14%. For the same molecule, the “Population Tubulin-Different-Phenotype (%)” value [6] was 32%, the “Population Apoptotic (%)” value [7] was 65% and the “Population Fragmented Nuclei (%)” value [7] was 16%. For the same molecule, the “Population Healthy Nuclei (%)” value [7] was 60%, the “Population Hoechst High Intensity Objects (%)” value [7] was 3% and the “Population Membrane Permeable-Phenotype (%)” value [7] was 0%. For the same molecule, the “Population Mitochondria Different-Phenotype (%)” value [7] was 5%, the “Population Mitotic Cells (%)” value [7] was 34% and the “Population Normal (%)” value [7] was 96%. The “Population Pyknosed Nuclei (%)” value [7] was 23%, the “Population Tubulin-Different-Phenotype (%)” value [7] was 21% and the “Population Apoptotic (%)” value [8] was 38%. For the same molecule, the “Population Fragmented Nuclei (%)” value [8] was 39%, the “Population Healthy Nuclei (%)” value [8] was 44% and the “Population Membrane Permeable-Phenotype (%)” value [8] was 12%. The “Population Mitochondria Different-Phenotype (%)” value [8] was 4%, the “Population Mitotic Cells (%)” value [8] was 61% and the “Population Pyknosed Nuclei (%)” value [8] was 15%. For the same molecule, the “Population Tubulin-Different-Phenotype (%)” value [8] was 51%, the “Population Apoptotic (%)” value [9] was 50% and the “Population Fragmented Nuclei (%)” value [9] was 17%. For the same molecule, the “Population Healthy Nuclei (%)” value [9] was 67%, the “Population Hoechst High Intensity Objects (%)” value [9] was 1% and the “Population Membrane Permeable-Phenotype (%)” value [9] was 0%. For the same molecule, the “Population Mitochondria Different-Phenotype (%)” value [9] was 6%, the “Population Mitotic Cells (%)” value [9] was 50% and the “Population Normal (%)” value [9] was 98%. For the same molecule, the “Population Pyknosed Nuclei (%)” value [9] was 15%, the “Population Tubulin-Different-Phenotype (%)” value [9] was 23% and the “Population Apoptotic (%)” value [10] was 38%. The “Population Fragmented Nuclei (%)” value [10] was 41%, the “Population Healthy Nuclei (%)” value [10] was 48% and the “Population Membrane Permeable-Phenotype (%)” value [10] was 6%. For the same molecule, the “Population Mitochondria Different-Phenotype (%)” value [10] was 5%, the “Population Mitotic Cells (%)” value [10] was 61% and the “Population Pyknosed Nuclei (%)” value [10] was 10%. The “Population Tubulin-Different-Phenotype (%)” value [10] was 45%, the “Population Apoptotic (%)” value [11] was 77% and the “Population Fragmented Nuclei (%)” value [11] was 20%. For the same molecule, the “Population Healthy Nuclei (%)” value [11] was 65%, the “Population Hoechst High Intensity Objects (%)” value [11] was 2% and the “Population Membrane Permeable-Phenotype (%)” value [11] was 2%. The “Population Mitochondria Different-Phenotype (%)” value [11] was 4%, the “Population Mitotic Cells (%)” value [11] was 22% and the “Population Normal (%)” value [11] was 97%. The “Population Pyknosed Nuclei (%)” value [11] was 13%, the “Population Tubulin-Different-Phenotype (%)” value [11] was 32% and the “Population Apoptotic (%)” value [12] was 37%. For the same molecule, the “Population Fragmented Nuclei (%)” value [12] was 50%, the “Population Healthy Nuclei (%)” value [12] was 44% and the “Population Hoechst High Intensity Objects (%)” value [12] was 3%. For the same molecule, the “Population Membrane Permeable-Phenotype (%)” value [12] was 6%, the “Population Mitochondria Different-Phenotype (%)” value [12] was 3% and the “Population Mitotic Cells (%)” value [12] was 62%. For the same molecule, the “Population Normal (%)” value [12] was 96%, the “Population Pyknosed Nuclei (%)” value [12] was 5% and the “Population Tubulin-Different-Phenotype (%)” value [12] was 46%.
